Bioassay records (PubChem)
IDE act = activators of human insulin-degrading enzyme in cells | 340,000 compounds, 0.073% hits | HEK cells, FAbeta-B cleavage, fluorescence polarization; 0% vehicle, 100% cell-free pure enzyme wells | activation, % at 5.96 µM | P14735 | AID 493087;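 active means activation above the mean of all tested compounds plus 3 SD, set per screening campaign, cut at about 17% in these data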
Target sequence (P14735 whole entry, looked up): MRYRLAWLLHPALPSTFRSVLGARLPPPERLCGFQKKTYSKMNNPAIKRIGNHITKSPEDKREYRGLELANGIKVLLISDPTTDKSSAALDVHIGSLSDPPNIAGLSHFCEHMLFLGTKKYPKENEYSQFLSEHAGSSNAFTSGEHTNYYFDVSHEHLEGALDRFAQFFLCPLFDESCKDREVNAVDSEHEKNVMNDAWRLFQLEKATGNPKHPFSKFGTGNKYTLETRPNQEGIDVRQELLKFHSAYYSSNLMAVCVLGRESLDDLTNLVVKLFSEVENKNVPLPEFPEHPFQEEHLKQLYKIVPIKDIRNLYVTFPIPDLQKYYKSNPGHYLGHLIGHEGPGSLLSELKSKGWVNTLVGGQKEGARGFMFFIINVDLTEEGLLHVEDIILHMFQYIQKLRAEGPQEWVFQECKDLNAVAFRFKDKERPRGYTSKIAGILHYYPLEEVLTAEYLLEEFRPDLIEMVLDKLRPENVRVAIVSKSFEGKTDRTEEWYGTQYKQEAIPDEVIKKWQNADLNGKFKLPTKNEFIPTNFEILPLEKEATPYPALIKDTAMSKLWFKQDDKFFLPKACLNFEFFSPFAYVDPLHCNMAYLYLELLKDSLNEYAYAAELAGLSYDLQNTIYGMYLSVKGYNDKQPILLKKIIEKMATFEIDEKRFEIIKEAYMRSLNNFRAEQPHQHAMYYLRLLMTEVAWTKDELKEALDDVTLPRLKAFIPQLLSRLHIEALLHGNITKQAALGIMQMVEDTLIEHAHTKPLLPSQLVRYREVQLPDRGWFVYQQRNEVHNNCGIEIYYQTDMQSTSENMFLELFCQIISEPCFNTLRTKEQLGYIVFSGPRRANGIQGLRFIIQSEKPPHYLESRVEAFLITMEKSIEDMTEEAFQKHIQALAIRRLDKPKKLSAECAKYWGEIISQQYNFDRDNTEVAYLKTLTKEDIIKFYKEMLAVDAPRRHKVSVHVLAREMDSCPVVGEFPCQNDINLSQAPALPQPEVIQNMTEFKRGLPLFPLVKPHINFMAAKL
TPT1 inhibitor = blocks Candida albicans tRNA 2'-phosphotransferase | recombinant caTPT1, FP RNA substrate dephosphorylation | inhibition, % at 5 µM | 300,000 compounds, 0.81% hits | AID 1962;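 active means inhibition above the mean of all tested compounds plus 3 SD, set per screening campaign, cut at about 24% in these data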;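 further: plate controls were DMSO alone for no effect and ferristatin control at 100 nM for full effect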
CSN inh = blocks human CSN-mediated cullin deneddylation; Q92905; Purified CSN, SCF-Nedd8-OG deneddylation, fluorescence polarization; inhibition, % at 12.5 µM; 360,000 compounds, 0.38% hits;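 active means pattern-corrected inhibition above about 35%, with an unprinted fluorescence ratio check between 0.5 and 1.5, limit read from the data, passing the limit was not always enough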;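 further: 0% = enzyme with substrate and 100% = substrate without enzyme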
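Assay system: purified human Csn5 enzyme expressed in HEK293T cells; Input: 0.24 nM Csn5 enzyme, final concentration; Reagent: 10 nM SCFSkp2-Nedd8OG; Compound dosing: 12.5 µM single point; Times: reaction 90 min, room temperature; Technique: fluorescence polarization readout.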
IDE inh = inhibitors of human insulin-degrading enzyme in cells; 320,000 compounds, 0.41% hits; HEK cells, FAbetaB cleavage, fluorescence polarization; P14735; inhibition, % at 5.59 µM; AID 434962;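 active means percent inhibition above the average of all tested compounds plus 3 SD, set per screening campaign, cut at about 16% in these data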;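 further: IDE supplied by intact live HEK cells; FP after avidin binding of uncleaved biotin substrate so inhibition keeps polarization high; 0% = DMSO wells and 100% = 60 µM reference IDE inhibitor Ii1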
HNF4A DNA FP = change in binding of human HNF4 alpha to DNA | activity change, % at 10 µM | P41235 | HNF4a-FITC DNA binding, fluorescence polarization, 1 h | 360,000 compounds, 0.3% hits; in the data active means activity change above about 30%, passing the limit was not always enough
TPT1 inh confirm = confirmation of Candida albicans TPT1 inhibitors. shares compounds with TPT1 inhibitor. recombinant caTPT1, fluorescence polarization, RNase T1 coupled. inhibition, % at 5 µM. 2,400 compounds, 74% hits. AID 2149;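 active means inhibition above the primary screen limit, the mean inhibition of all tested compounds plus 3 SD, cut at about 25% in these data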
RNase T1 inh = counter-screen for TPT1 inhibitors: inhibitors of Aspergillus oryzae RNase T1 | shares compounds with TPT1 inhibitor | 2,400 compounds, 83% hits | AID 2153 | inhibition, % at 5 µM | RNase T1 cleavage, fluorescence polarization, 1536-well;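 active means inhibition above the solvent-only control well mean plus 3 SD, limit set per screening run, cut at about 23% in these data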;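 further: plate controls were DMSO wells with enzyme for no effect and wells without RNase T1 for full effect; inhibitors block cleavage so intact labeled substrate keeps polarization high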
* marks the source's active call; other numbers are inactive results; nt = not tested or not shown. The list is not random: actives were taken first. Their share in the collection is about 1.4%.

SMILES	IDE act	TPT1 inhibitor	CSN inh	IDE inh	HNF4A DNA FP	TPT1 inh confirm	RNase T1 inh
C=CCN1C(=O)C2(NNc3ccccc3O2)c2ccccc21 (stereo not drawn)	0	85*	29	2	71*	103*	107*
CCc1cc2c(=O)[nH]c(-c3ccncc3)nc2s1	-1	29*	-1	4	5	3	6
CC1C/C(=C/c2ccncc2)C(=O)/C(=C/c2ccncc2)C1 (stereo not drawn)	-1	3	18	3	0	nt	nt
Cc1cc(C)nc(N/N=C/C2=C(N3CCOCC3)C(=C\c3ccc(Cl)cc3)/CC2)n1	-6	13	12	-1	6	nt	nt
CCN(CC)c1ccc(N=Nc2ncn[nH]2)cc1	nt	25*	7	5	23	24*	35*
CCN1CCN(C(=O)c2ccc(CS(=O)(=O)Cc3ccccc3Cl)o2)CC1	nt	nt	1	nt	3	nt	nt
CCOC(=O)c1c(NC(=S)Nc2ccccc2)sc2c1CCN(CC)C2	-6	99*	31	1	44*	86*	95*
Nc1nc(N)c(N=O)c(Nc2cccc(Cl)c2)n1	nt	nt	16	nt	-4	nt	nt
CN1CCc2nc(NC(=O)c3cccc(S(=O)(=O)N4CCc5ccccc54)c3)sc2C1	5	49*	41*	0	50*	21	29*
C/C=C/c1cccc(-c2nc(C(=O)N3CCCCC3)cc3c2[C@@H](CCO)N(C(=O)NC(C)C)C3)c1	nt	nt	-3	nt	2	nt	nt
O=C(O)C1Nc2c(O)cc(Cl)c([N+](=O)[O-])c2C2C=CCC12 (stereo not drawn)	9	84*	83	-3	-77	15	10
CC(C)(C)c1csc(NC(=O)Cc2cccs2)n1	-2	99*	5	2	-2	11	15
COc1cc(OC)cc(C(C(=O)NCc2ccccc2)N(Cc2ccco2)C(=O)c2ccno2)c1 (stereo not drawn)	1	42*	17	0	11	16	25*
COc1ccc(-n2nnnc2SCC(=O)c2cc3ccccc3o2)cc1	2	32*	4	8	3	26*	35*
CCCCN1C(=O)C2(NNc3ccccc3O2)c2ccccc21 (stereo not drawn)	-8	91*	7	16	69*	94*	102*
COc1ccc(C=C(C#N)C(=O)c2ccccc2)cc1	nt	nt	2	nt	3	nt	nt
COc1ccc2c(C)cc(SCC#N)nc2c1	5	41*	13	-1	12	40*	49*
COc1ccc(/C=N/Nc2ccc(C(F)(F)F)cc2[N+](=O)[O-])cc1	6	62*	-2	-2	0	7	12
N#Cc1ccc(-c2ccccc2)nc1SCC(=O)c1cccc(Cl)c1	4	45*	3	1	4	27*	36*
O=c1c2[nH]c3ccc(F)cc3c2ncn1CC1CCCO1 (stereo not drawn)	0	-2	1	7	5	nt	nt
Cc1cc(Cl)cc(C)c1OCCOCCNCc1ccccc1	5	3	0	0	2	nt	nt
O=C(COc1ccc(CNC[C@H]2O[C@@H](n3ccc(=O)[nH]c3=O)[C@H](O)[C@@H]2O)cc1)Nc1ccccn1	nt	nt	5	nt	4	nt	nt
NC1=NC(=O)/C(=C/c2cc(Br)c(O)c(Br)c2)S1	-5	37*	19	14	21	49*	62*
O=C(O)C1=CCC(c2ccc(Cl)c(Cl)c2)N(S(=O)(=O)c2ccc(F)cc2)C1c1cccc(F)c1 (stereo not drawn)	nt	nt	1	nt	-3	nt	nt
CC(C)(C)C(=O)NC(=S)NNC(=O)c1sc2ccccc2c1Cl	-1	27*	-4	5	0	0	1
SMILES	IDE act	TPT1 inhibitor	CSN inh	IDE inh	HNF4A DNA FP	TPT1 inh confirm	RNase T1 inh
CCN1CC2=C(OC(N)=C(C#N)C2c2ccccc2)/C(=C\c2ccccc2)C1 (stereo not drawn)	0	-4	-1	3	-1	nt	nt
COC(=O)[C@@]12C[C@@H](CC(=O)N3CCSCC3)C(=O)N(Cc3ccco3)C1=CCC(C)(C)C2	nt	nt	-5	nt	-4	nt	nt
CCOC(=O)c1c(-c2ccc(OC)cc2)csc1/N=C/C1=C(O)CCCC1=O	-4	139*	11	3	4	33*	50*
C=CCn1c(O)c(C=Nc2ccccc2)sc1=S	-7	7	0	-4	-1	nt	nt
COC(=O)C1=CN(c2ccc(N3CCOCC3)cc2)C(N)=C(C#N)C1c1cccc(F)c1 (stereo not drawn)	nt	nt	0	nt	3	nt	nt
CCCC(NC(=O)c1c(C)noc1C)C12CC3CC(CC(C3)C1)C2 (stereo not drawn)	2	81*	3	3	0	25*	35*
CCCCNc1cc(NC(C)=O)cc2cc(OC)c(OC)cc12	0	70*	19	3	16	61*	73*
Cc1cccc(C)c1N/C=C/c1onc(C)c1[N+](=O)[O-]	4	6	3	7	-1	nt	nt
COc1ccc(OC)c(S(=O)(=O)N(C(C)=O)c2ccc3oc(=O)sc3c2)c1	-10	-5	2	6	2	nt	nt
C=CCn1nc(C(=O)Nc2ccc(OC)cc2)cc1-c1sc(NC(=O)c2ccccc2)nc1C	nt	nt	-3	nt	4	nt	nt
COc1ccc(-c2nc(C)ncc2N=Nc2ccccc2)cc1	3	-1	-1	-2	0	nt	nt
CCOC(=O)c1sc2nc3c(SCCC#N)cc(C(=O)c4cc(F)ccc4O)cn3c(=O)c2c1C	-2	48*	16	-4	36	27*	31*
Cc1ccc(N2CC(C(=O)N3CCC(C(=O)Nc4cccc(Br)c4)CC3)CC2=O)cc1 (stereo not drawn)	-4	-2	-4	4	1	nt	nt
O=c1[nH]c2ccccc2c(O)c1-[n+]1ccccc1	-1	3	-5	11	4	nt	nt
CCOC(=O)/C(C#N)=C\c1ccc(N2CCN(C/C=C/c3ccccc3)CC2)cc1	-2	46*	17	10	6	82*	92*
CSc1nc(-c2ccccc2)nc(SC)c1C(C)=O	6	26*	-1	1	2	6	14
COc1cc(/C=C2\C(=O)ON=C2c2ccccc2)cc(Br)c1O	-13	43*	10	-1	2	138*	139*
COc1ccc(C(C(=O)NCc2ccccc2)n2c(=O)c(-c3ccco3)nc3ccccc32)cc1 (stereo not drawn)	nt	nt	16	nt	14	nt	nt
O=[N+]([O-])c1ccc(-c2nc(-c3cccs3)c(-c3cccs3)[nH]2)cc1	2	63*	28	5	32	60*	77*
